From ChEMBL document CHEMBL1687913, “Structure-activity relationship, conformational and biological studies of temporin L analogues” (J Med Chem, 2011)
Values after ≈ are worked out from the molar mass of the structure shown. Where a SMILES comes first, the peptide text is derived from it.

Legend:
[1] = Toxicity in human erythrocytes assessed as hemolysis at 24 uM after 40 mins; type: cell-based, Erythrocyte; conditions: read-out: Activity
How it was run: (§1)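 Human red blood cells suspended in 0.9% (w/v) NaCl and incubated 40 min at 37 °C with gentle mixing with serial 2-fold peptide dilutions (peptide predissolved in 20% ethanol). Spun 5 min at 900g; supernatant read at 415 nm. Cells lysed in distilled water set the 100% lysis reference.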

[2] = Toxicity in human erythrocytes assessed as hemolysis at 12 uM after 40 mins; type: cell-based, Erythrocyte; conditions: read-out: Activity; how it was run: as §1
[3] = Toxicity in human erythrocytes assessed as hemolysis at 6 uM after 40 mins; type: cell-based, Erythrocyte; conditions: read-out: Activity; how it was run: as §1
[4] = Toxicity in human erythrocytes assessed as hemolysis at 3 uM after 40 mins; type: cell-based, Erythrocyte; conditions: read-out: Activity; how it was run: as §1
[5] = Toxicity in human erythrocytes assessed as hemolysis at 1.5 uM after 40 mins; type: cell-based, Erythrocyte; conditions: read-out: Activity; how it was run: as §1
Acinetobacter baumannii = test: Antibacterial activity against Acinetobacter baumannii ATCC 19606 after 18 to 20 hrs by microbroth dilution method; type: functional
How it was run: (§2)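 CLSI microbroth dilution, adapted. Mid-log bacteria, 2 × 10^6 CFU/mL in Mueller-Hinton broth, mixed 1:1 with MH broth holding peptide in serial 2-fold dilutions in 20% ethanol (0.75-48 μM). Incubated 18-20 h at 37 °C; growth read as A600. MIC is the lowest concentration giving 100% growth inhibition.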

Acinetobacter junii = test: Antibacterial activity against […] Acinetobacter junii RT-4 after 18 to 20 hrs by microbroth dilution method; type: functional; how it was run: as §2
Enterococcus faecalis = test: Antibacterial activity against Enterococcus faecalis ATCC 29212 after 18 to 20 hrs by microbroth dilution method; type: functional; how it was run: as §2
Escherichia coli [6] = test: Antibacterial activity against Escherichia coli ATCC 25922 after 18 to 20 hrs by microbroth dilution method; type: functional; how it was run: as §2
Escherichia coli [7] = test: Antibacterial activity against Escherichia coli D21 after 18 to 20 hrs by microbroth dilution method; type: functional; how it was run: as §2
Pseudomonas syringae = test: Antibacterial activity against Pseudomonas syringae pv tobaci after 18 to 20 hrs by microbroth dilution method; type: functional; how it was run: as §2
Pseudomonas aeruginosa [8] = test: Antibacterial activity against Pseudomonas aeruginosa ATCC 15692 after 18 to 20 hrs by microbroth dilution method; type: functional; how it was run: as §2
Pseudomonas aeruginosa [9] = test: Antibacterial activity against Pseudomonas aeruginosa ATCC 27853 after 18 to 20 hrs by microbroth dilution method; type: functional; how it was run: as §2
[10] = tested on: Yersinia pseudotuberculosis; test: Antibacterial activity against Yersinia pseudotuberculosis YPIII after 18 to 20 hrs by microbroth dilution method; type: functional
How it was run: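 Broth microdilution adapted from CLSI. Mid-log bacteria at 2 × 10^6 CFU/mL in Mueller-Hinton broth were mixed 1:1 with MH broth containing peptide in serial 2-fold dilutions (peptide in 20% ethanol), 0.75-48 μM. Plates were incubated 18-20 h at 37 °C and growth was read as A600. MIC is the concentration giving 100% growth inhibition.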

Priestia megaterium = test: Antibacterial activity against Bacillus megaterium Bm11 after 18 to 20 hrs by microbroth dilution method; type: functional; how it was run: as §2
Staphylococcus aureus [11] = test: Antibacterial activity against Staphylococcus aureus ATCC 25923 after 18 to 20 hrs by microbroth dilution method; type: functional; how it was run: as §2
Staphylococcus aureus [12] = test: Antibacterial activity against Staphylococcus aureus Cowan I after 18 to 20 hrs by microbroth dilution method; type: functional; how it was run: as §2
Staphylococcus capitis = test: Antibacterial activity against Staphylococcus capitis after 18 to 20 hrs by microbroth dilution method; type: functional; how it was run: as §2
[13] = tested on: Staphylococcus epidermidis; test: Antibacterial activity against Staphylococcus epidermidis ATCC 12228 after 18 to 20 hrs by microbroth dilution method; type: functional; how it was run: as §2
Streptococcus pyogenes = test: Antibacterial activity against Streptococcus pyogenes ATCC 21547 after 18 to 20 hrs by microbroth dilution method; type: functional; how it was run: as §2
Candida albicans = test: Antifungal activity against Candida albicans ATCC 10231 after 18 to 20 hrs by microbroth dilution method; type: functional
How it was run: (§3)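 Yeasts tested by adapted CLSI microbroth dilution in Winge medium. Peptide given in serial 2-fold dilutions (0.75-48 μM, made in 20% ethanol). Incubation 18-20 h at 30 °C, read at A600. MIC taken as the concentration giving complete (100%) growth inhibition.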

[14] = tested on: Schizosaccharomyces pombe; test: Antifungal activity against Schizosaccharomyces pombe after 18 to 20 hrs by microbroth dilution method; type: functional; how it was run: as §3
Saccharomyces cerevisiae = test: Antifungal activity against Saccharomyces cerevisiae after 18 to 20 hrs by microbroth dilution method; type: functional; how it was run: as §3

SMILES | hemolysis at 40 min, 24 µM [1] [%] | hemolysis at 40 min, 12 µM [2] [%] | hemolysis at 40 min, 6 µM [3] [%] | hemolysis at 40 min, 3 µM [4] [%] | hemolysis at 40 min, 1.5 µM [5] [%] | MIC (Acinetobacter baumannii) [µM] | MIC (Acinetobacter junii) [µM] | MIC (Enterococcus faecalis) [µM] | MIC (Escherichia coli [6]) [µM] | MIC (Escherichia coli [7]) [µM] | MIC (Pseudomonas syringae) [µM] | MIC (Pseudomonas aeruginosa [8]) [µM] | MIC (Pseudomonas aeruginosa [9]) [µM] | MIC [10] [µM] | MIC (Priestia megaterium) [µM] | MIC (Staphylococcus aureus [11]) [µM] | MIC (Staphylococcus aureus [12]) [µM] | MIC (Staphylococcus capitis) [µM] | MIC [13] [µM] | MIC (Streptococcus pyogenes) [µM] | further results
CC[C@@H](C)[C@@H](NC(=O)[C@H](N)CC(C)C)C(=O)N[C@H](CCCNC(=N)N)C(=O)NCC(=O)N[C@H](CC(C)C)C(=O)N[C@H](Cc1ccccc1)C(=O)N[C@H](CCCCN)C(=O)N[C@H](CO)C(=O)N[C@H](Cc1ccccc1)C(=O)N[C@H](Cc1c[nH]c2ccccc12)C(=O)N[C@H](CCC(N)=O)C(=O)N[C@@H](C(=O)N[C@H](Cc1ccccc1)C(N)=O)C(C)C | 81 | 49 | 15 | 6 | 1 | – | – | – | – | – | – | – | – | – | – | – | – | – | – | – | –
CC[C@H](C)[C@H](NC(=O)[C@H](CCCCN)NC(=O)CNC(=O)[C@H](CC(C)C)NC(=O)[C@H](Cc1ccccc1)NC(=O)[C@H](CCCCN)NC(=O)[C@H](CO)NC(=O)[C@H](Cc1ccccc1)NC(=O)[C@H](Cc1c[nH]c2ccccc12)NC(=O)[C@H](CCC(N)=O)NC(=O)[C@@H](NC(=O)[C@@H](N)Cc1ccccc1)C(C)C)C(=O)N[C@@H](CC(C)C)C(N)=O (H-FVQWFSKFLGKIL-NH2) | 100 | 59 | 14 | 5 | 2.6 | 6 (≈ 9.67 µg/mL) | 6 (≈ 9.67 µg/mL) | 12 (≈ 19.3 µg/mL) | 12 (≈ 19.3 µg/mL) | 24 (≈ 38.7 µg/mL) | 24 (≈ 38.7 µg/mL) | 24 (≈ 38.7 µg/mL) | 48 (≈ 77.4 µg/mL) | 6 (≈ 9.67 µg/mL) | 3 (≈ 4.84 µg/mL) | 6 (≈ 9.67 µg/mL) | 12 (≈ 19.3 µg/mL) | 6 (≈ 9.67 µg/mL) | 6 (≈ 9.67 µg/mL) | 6 (≈ 9.67 µg/mL) | MIC (Candida albicans): 12 µM (≈ 19.3 µg/mL); MIC [14]: 6 µM (≈ 9.67 µg/mL); MIC (Saccharomyces cerevisiae): 6 µM (≈ 9.67 µg/mL)
CC[C@H](C)[C@H](NC(=O)[C@H](CCCNC(=N)N)NC(=O)[C@H](CC(C)C)NC(=O)[C@H](CC(C)C)NC(=O)[C@H](Cc1ccccc1)NC(=O)[C@H](CCCCN)NC(=O)[C@H](CO)NC(=O)[C@H](Cc1ccccc1)NC(=O)[C@H](Cc1c[nH]c2ccccc12)NC(=O)[C@H](CCC(N)=O)NC(=O)[C@@H](NC(=O)[C@@H](N)Cc1ccccc1)C(C)C)C(=O)N[C@@H](CC(C)C)C(N)=O (H-FVQWFSKFLLRIL-NH2) | 83 | 80 | 80 | 78 | 69 | 48 (≈ 81.4 µg/mL) | > 48 | 48 (≈ 81.4 µg/mL) | > 48 | 48 (≈ 81.4 µg/mL) | > 48 | > 48 | > 48 | 6 (≈ 10.2 µg/mL) | 48 (≈ 81.4 µg/mL) | 48 (≈ 81.4 µg/mL) | 48 (≈ 81.4 µg/mL) | > 48 | 3 (≈ 5.09 µg/mL) | 6 (≈ 10.2 µg/mL) | MIC (Candida albicans): > 48 µM; MIC [14]: 6 µM (≈ 10.2 µg/mL)
CC[C@H](C)[C@H](NC(=O)[C@H](CCCNC(=N)N)NC(=O)CNC(=O)[C@H](CC(C)C)NC(=O)[C@H](Cc1ccccc1)NC(=O)[C@H](CCCNC(=N)N)NC(=O)[C@H](CO)NC(=O)[C@H](Cc1ccccc1)NC(=O)[C@H](Cc1c[nH]c2ccccc12)NC(=O)[C@H](CCC(N)=O)NC(=O)[C@@H](NC(=O)[C@@H](N)Cc1ccccc1)C(C)C)C(=O)N[C@@H](CC(C)C)C(N)=O (H-FVQWFSRFLGRIL-NH2) | 98 | 90 | 29 | 9 | 4 | 6 (≈ 10 µg/mL) | 6 (≈ 10 µg/mL) | 12 (≈ 20 µg/mL) | 12 (≈ 20 µg/mL) | 48 (≈ 80.1 µg/mL) | 12 (≈ 20 µg/mL) | 24 (≈ 40 µg/mL) | 48 (≈ 80.1 µg/mL) | 6 (≈ 10 µg/mL) | 6 (≈ 10 µg/mL) | 6 (≈ 10 µg/mL) | 6 (≈ 10 µg/mL) | 6 (≈ 10 µg/mL) | 6 (≈ 10 µg/mL) | 6 (≈ 10 µg/mL) | MIC (Candida albicans): 12 µM (≈ 20 µg/mL); MIC [14]: 6 µM (≈ 10 µg/mL); MIC (Saccharomyces cerevisiae): 12 µM (≈ 20 µg/mL)
